From ChEMBL document CHEMBL3875192, “Synthesis and binding monitoring of a new nanomolar PAMAM-based matrix metalloproteinases inhibitor (MMPIs)” (Bioorg Med Chem, 2017)
Calls of active or inactive are those of the source. The rule behind the calls is not given here.

Tests used:
[1] = target: T1, Macrophage metalloelastase (Homo sapiens, UniProt P39900); assay: Binding affinity to MMP-12 catalytic domain (unknown origin) assessed as hydrodynamic radius by dynamic light scattering method
Procedure, shortened: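 Samples in glass tubes sat in a thermostatic cell filled with decahydronaphthalene for refractive-index matching. Cumulant fitting of the light-scattering data gave the diffusion coefficient of the complexes, and the average hydrodynamic radius came from the Stokes–Einstein relation assuming spherical particles.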
Target sequence in this assay (P39900 106-470 limits assumed): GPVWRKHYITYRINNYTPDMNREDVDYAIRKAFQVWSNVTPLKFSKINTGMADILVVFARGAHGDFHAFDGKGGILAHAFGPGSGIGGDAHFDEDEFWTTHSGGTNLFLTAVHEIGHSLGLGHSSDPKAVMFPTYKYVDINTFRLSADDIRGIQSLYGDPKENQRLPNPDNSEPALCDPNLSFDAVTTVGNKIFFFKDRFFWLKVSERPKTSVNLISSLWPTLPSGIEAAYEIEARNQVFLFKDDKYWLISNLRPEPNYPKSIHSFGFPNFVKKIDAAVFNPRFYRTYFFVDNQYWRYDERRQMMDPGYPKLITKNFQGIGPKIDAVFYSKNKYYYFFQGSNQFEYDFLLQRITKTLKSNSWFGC

[2] = target: Collagenase 3 (Homo sapiens, UniProt P45452); assay: Inhibition of MMP-13 (unknown origin) assessed as inhibition of hydrolysis of Mca-Pro-Leu-Gly-Leu-Dpa-Ala-Arg-NH2 substrate by fluorimetric assay
[3] = target: T1, Macrophage metalloelastase; assay: Inhibition of MMP-12 catalytic domain (unknown origin) assessed as inhibition of hydrolysis of Mca-Pro-Leu-Gly-Leu-Dpa-Ala-Arg-NH2 substrate by fluorimetric assay
Target sequence in this assay (P39900 whole entry, the tested form may be a part): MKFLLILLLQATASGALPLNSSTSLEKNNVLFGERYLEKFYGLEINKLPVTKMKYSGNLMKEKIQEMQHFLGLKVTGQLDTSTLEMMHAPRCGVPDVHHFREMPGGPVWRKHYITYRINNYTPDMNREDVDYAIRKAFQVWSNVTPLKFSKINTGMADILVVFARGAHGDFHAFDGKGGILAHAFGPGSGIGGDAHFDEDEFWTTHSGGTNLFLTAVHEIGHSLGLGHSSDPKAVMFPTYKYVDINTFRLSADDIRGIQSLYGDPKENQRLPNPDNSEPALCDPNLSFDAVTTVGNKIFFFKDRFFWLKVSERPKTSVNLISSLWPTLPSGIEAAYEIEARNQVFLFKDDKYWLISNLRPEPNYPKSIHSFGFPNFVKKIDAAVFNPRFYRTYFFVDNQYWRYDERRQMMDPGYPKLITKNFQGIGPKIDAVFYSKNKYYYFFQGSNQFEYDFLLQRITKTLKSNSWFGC

[4] = target: T1, Macrophage metalloelastase; assay: Binding affinity to 15N-enriched MMP-12 catalytic domain (unknown origin) at 0.2 mM by 2D 1H-15N HSQC NMR spectroscopy
Procedure, shortened: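 Ligand was added from a DMSO-d₆ solution to a final 0.2 mM with 1% DMSO-d₆. Amide NH resonances were followed by sensitivity-enhanced 2D ¹H-¹⁵N HSQC, and spectral changes were the binding read-out.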
Target sequence in this assay (P39900 106-470 limits assumed): as the sequence (P39900 106-470 limits assumed) above

[5] = target: T2, Matrilysin (Homo sapiens, UniProt P09237); assay: Inhibition of MMP-7 (unknown origin) assessed as inhibition of hydrolysis of Mca-Pro-Leu-Gly-Leu-Dpa-Ala-Arg-NH2 substrate by fluorimetric assay
T2 sequence (P09237 whole entry): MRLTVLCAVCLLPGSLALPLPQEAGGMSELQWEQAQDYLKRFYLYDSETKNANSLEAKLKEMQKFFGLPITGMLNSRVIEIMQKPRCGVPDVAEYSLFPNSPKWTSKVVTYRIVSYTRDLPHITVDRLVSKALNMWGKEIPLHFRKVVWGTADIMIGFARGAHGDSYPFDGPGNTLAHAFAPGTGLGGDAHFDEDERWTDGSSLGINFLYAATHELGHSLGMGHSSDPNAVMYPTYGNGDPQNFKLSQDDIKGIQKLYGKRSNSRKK

[6] = target: 72 kDa type IV collagenase (Homo sapiens, UniProt P08253); assay: Inhibition of MMP-2 (unknown origin) assessed as inhibition of hydrolysis of Mca-Pro-Leu-Gly-Leu-Dpa-Ala-Arg-NH2 substrate by fluorimetric assay
[7] = target: T3, Interstitial collagenase (Homo sapiens, UniProt P03956); assay: Inhibition of MMP-1 (unknown origin) assessed as inhibition of hydrolysis of Mca-Pro-Leu-Gly-Leu-Dpa-Ala-Arg-NH2 substrate by fluorimetric assay
T3 sequence (P03956 whole entry): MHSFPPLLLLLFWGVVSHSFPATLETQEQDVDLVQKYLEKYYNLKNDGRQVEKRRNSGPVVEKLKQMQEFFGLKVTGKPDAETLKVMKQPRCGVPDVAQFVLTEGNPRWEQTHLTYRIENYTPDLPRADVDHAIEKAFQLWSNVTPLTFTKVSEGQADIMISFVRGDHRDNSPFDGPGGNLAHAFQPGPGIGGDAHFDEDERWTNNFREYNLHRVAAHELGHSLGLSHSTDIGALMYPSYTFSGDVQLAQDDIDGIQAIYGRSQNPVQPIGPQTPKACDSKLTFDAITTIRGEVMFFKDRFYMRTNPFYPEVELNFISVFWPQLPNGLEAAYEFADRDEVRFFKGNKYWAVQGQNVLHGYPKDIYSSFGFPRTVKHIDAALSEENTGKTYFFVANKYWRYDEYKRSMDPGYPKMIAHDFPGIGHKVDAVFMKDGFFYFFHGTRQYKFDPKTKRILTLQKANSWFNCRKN

[8] = target: T4, Matrix metalloproteinase-9 (Homo sapiens, UniProt P14780); assay: Inhibition of human recombinant MMP-9 catalytic domain (112 to 445 residues) expressed in Escherichia coli assessed as inhibition of hydrolysis of Mca-Pro-Leu-Gly-Leu-Dpa-Ala-Arg-NH2 substrate by fluorimetric assay
Procedure, shortened: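 Inhibition constant toward MMP-9 was determined fluorimetrically by monitoring hydrolysis of the quenched peptide substrate Mca-Pro-Leu-Gly-Leu-Dpa-Ala-Arg-NH₂.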

[9] = target: T4, Matrix metalloproteinase-9; assay: Inhibition of MMP-9 catalytic domain (unknown origin)

T4 sequence (P14780 whole entry, the tested form may be a part): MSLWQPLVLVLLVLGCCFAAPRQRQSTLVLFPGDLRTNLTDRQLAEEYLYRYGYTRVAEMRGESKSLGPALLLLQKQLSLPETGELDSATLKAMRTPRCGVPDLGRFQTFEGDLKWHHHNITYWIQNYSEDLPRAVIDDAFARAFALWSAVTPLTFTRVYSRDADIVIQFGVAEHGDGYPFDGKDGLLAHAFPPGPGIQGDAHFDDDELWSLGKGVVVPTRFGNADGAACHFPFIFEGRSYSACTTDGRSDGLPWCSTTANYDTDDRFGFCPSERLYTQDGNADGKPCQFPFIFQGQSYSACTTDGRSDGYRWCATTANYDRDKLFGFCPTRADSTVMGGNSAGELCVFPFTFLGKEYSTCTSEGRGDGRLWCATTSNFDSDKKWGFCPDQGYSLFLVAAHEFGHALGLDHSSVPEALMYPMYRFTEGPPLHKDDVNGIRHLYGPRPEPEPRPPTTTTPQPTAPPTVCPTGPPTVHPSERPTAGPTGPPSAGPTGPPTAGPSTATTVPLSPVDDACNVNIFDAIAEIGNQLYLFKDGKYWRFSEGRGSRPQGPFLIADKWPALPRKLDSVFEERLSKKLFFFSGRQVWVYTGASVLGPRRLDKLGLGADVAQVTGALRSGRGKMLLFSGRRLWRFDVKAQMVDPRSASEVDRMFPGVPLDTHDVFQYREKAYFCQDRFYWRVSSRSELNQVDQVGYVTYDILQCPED
Chain of 72 kDa type IV collagenase (P08253 whole entry): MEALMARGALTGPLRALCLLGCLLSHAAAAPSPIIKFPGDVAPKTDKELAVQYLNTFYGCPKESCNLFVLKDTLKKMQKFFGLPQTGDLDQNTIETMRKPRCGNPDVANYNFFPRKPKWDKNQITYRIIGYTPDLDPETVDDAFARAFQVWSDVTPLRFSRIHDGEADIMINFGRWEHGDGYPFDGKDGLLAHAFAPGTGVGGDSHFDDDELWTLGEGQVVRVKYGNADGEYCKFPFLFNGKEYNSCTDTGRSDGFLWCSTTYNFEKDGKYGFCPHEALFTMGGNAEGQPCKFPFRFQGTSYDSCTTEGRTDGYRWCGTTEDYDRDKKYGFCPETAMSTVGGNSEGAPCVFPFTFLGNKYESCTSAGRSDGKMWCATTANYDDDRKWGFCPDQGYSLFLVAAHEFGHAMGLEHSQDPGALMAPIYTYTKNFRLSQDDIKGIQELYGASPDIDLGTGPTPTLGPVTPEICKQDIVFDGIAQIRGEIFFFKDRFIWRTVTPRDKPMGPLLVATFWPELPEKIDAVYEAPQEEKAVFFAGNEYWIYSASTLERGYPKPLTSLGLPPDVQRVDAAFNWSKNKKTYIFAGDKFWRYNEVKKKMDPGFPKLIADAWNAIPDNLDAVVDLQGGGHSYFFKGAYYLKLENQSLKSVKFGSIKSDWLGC

Activity [1]	Ki [2]	Ki [3]	Activity [4]	Ki [5]	Ki [6]	Ki [7]	Ki [8]	Ki [9]	Structure (SMILES)
3 nm	57.5 nM	23 nM	Active	3760 nM	15.9 nM	143 nM	18 nM		COc1ccc(S(=O)(=O)N(CCCCCNC(=O)CCCCC(=O)NCCNC(=O)CCN(CCNC(=O)OC(C)(C)C)CCC(=O)NCCNC(=O)CCCCC(=O)NCCCCCN([C@H](CO)C(=O)NO)S(=O)(=O)c2ccc(OC)cc2)[C@H](CO)C(=O)NO)cc1
								289 nM	COc1ccc(S(=O)(=O)N(CCNC(=O)CCCCC(=O)NCCNC(=O)CCN(CCNC(=O)OC(C)(C)C)CCC(=O)NCCNC(=O)CCCCC(=O)NCCN([C@H](CO)C(=O)NO)S(=O)(=O)c2ccc(OC)cc2)[C@H](CO)C(=O)NO)cc1
2.1 nm									COc1ccc(S(=O)(=O)N(CC(=O)NO)CC(C)C)cc1
